Published values from different studies.
Each line is one published result; the experiments were not run side by side.
Sample: plasma

| SMILES | test system | conditions | Tmax [h] |
| --- | --- | --- | --- |
| NS(=O)(=O)OC[C@@H]1C[C@@H](n2ccc3c(N[C@H]4CCc5ccccc54)ncnc32)C[C@@H]1O | human | intravenous, 15 mg/m², patients | 1.13 |
| CN1CC[C@@H](c2c(O)cc(O)c3c(=O)cc(-c4ccc(C(F)(F)F)cc4Cl)oc23)[C@@H]1CO | human | oral, 50 mg, patients | 4.1 |
| Cc1ccc(C(=O)Nc2ccc(CN3CCN(C)CC3)c(C(F)(F)F)c2)cc1C#Cc1cnc2[nH]ncc2c1 | human | oral, 40 mg, healthy volunteers | 8 |
| CNC(=O)n1ccc2cc(Oc3ccnc(NC(=O)c4ccc(C5CCN(CCO)CC5)cc4)c3)c(OCCOC)cc21 | human | oral, 35 mg, single dose, fasted, healthy volunteers | 3 |
| Cl.[2H]C([2H])([2H])CC(=O)c1cnc(NC(=O)C2CC2)cc1Nc1cccc(-c2ncn(C([2H])([2H])[2H])n2)c1OC | human | oral, 20 mg, multiple doses, once daily, fasted | 2.1 |
| NC(=S)NN=Cc1ncccc1N | human | oral, 100 mg | 0.9 |
| Cn1cc(Nc2nc(N)nc(-c3cccc(-n4ccc5cc(C6CC6)cc(F)c5c4=O)c3CO)n2)cn1 | human | oral, 300 mg, single dose, fasted, healthy volunteers | 2 |
| CC(C)n1c(Nc2cccnc2)nc2cnc(Nc3ccc(N4CCN(C)CC4)cc3)nc21 | male human | oral, 150 mg, single dose, healthy volunteers | 1.5 |
| COc1ccc([C@@H](O)c2cc(-c3ncnc4cc(N5CCOCC5)ccc34)c(F)cc2Cl)nn1 | human | oral, 400 mg, single dose, patients | 1.08 |
